M4 antag: CHRM4 antagonism in calcium assay. P08173. CHO-hM4 cells, ACh EC80, Fluo-8 calcium fluorescence. inhibition, % at 3 µM. 360,000 compounds, 0.73% hits. AID 624125;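 active = inhibition above its plate's cutoff, the mean inhibition of sample wells plus 3 SD, cut at about 27% in these data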
M5 PAM: CHRM5 positive allosteric modulation; P08912; CHO-K1 hM5, Fluo-8 calcium, ACh EC20 PAM; 0% = ACh EC20, 100% = ACh EC100; activation, % at 3 µM; 360,000 compounds, 0.3% hits; AID 624038;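 active = activation above the run cutoff, the mean activation of all test compounds plus 3 SD, cut at about 18% in these data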
Target sequence (P08912 whole entry, looked up): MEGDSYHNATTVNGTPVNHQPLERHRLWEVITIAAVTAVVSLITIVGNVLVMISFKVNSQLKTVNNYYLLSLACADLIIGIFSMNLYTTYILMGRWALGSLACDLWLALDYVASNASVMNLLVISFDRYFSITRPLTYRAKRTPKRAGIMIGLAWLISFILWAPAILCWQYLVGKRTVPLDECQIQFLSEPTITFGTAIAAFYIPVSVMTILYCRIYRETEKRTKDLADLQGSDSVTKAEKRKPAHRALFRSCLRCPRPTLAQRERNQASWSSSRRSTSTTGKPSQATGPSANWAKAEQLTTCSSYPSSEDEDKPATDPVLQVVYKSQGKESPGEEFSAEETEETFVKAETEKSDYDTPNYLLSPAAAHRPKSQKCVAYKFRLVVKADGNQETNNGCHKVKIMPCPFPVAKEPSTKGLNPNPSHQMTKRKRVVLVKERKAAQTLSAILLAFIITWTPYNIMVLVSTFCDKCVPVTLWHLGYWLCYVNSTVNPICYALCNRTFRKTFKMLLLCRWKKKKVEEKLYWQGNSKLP
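Assay system: CHO-K1 hM5 cells / Incubation: Fluo-8 loading 80 min at 37 °C plus 30 min room temperature / Technique: Fluo-8 calcium dye fluorescence, kinetic read / Repeats: single replicate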
CHRM5 antagonist: blocks acetylcholine activation of human M5 receptor; P08912; CHO-hM5 cells, Fluo-8 calcium fluorescence, ACh EC80; inhibition, % at 3 µM; 360,000 compounds, 0.59% hits;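 active = inhibition above a per-plate cutoff, the mean of that plate's test compounds plus 3 SD, cut at about 27% in these data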
M4 ag: CHRM4 agonism in calcium assay | 360,000 compounds, 0.14% hits | AID 624127 | activation, % at 3 µM | CHO-K1 hM4/Gqi5, Fluo-8 calcium fluorescence; vehicle 0%, full acetylcholine response 100%;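 active = activation above the run mean over all test wells plus 3 SD, cut at about 32% in these data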;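 also: peak over basal fluorescence ratio per well then scaled between controls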
CHRM4 PAM: potentiates acetylcholine response at human M4 receptor; P08173; CHO-K1 hM4/Gqi5, Fluo-8 calcium fluorescence, ACh EC20; 0% = ACh EC20, 100% = maximal ACh; activation, % at 3 µM; 360,000 compounds, 0.4% hits; AID 624126;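 active = activation above its plate's cutoff, the mean activation of sample wells plus 3 SD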
CHRM5 agonist: CHRM5 agonism in calcium assay | AID 624037 | 360,000 compounds, 0.19% hits | CHO-K1 hM5 cells, Fluo-8 calcium fluorescence; 0% DMSO wells, 100% maximal acetylcholine response | activation, % at 3 µM | P08912;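 active = activation above the run's mean over test compounds plus 3 SD, cut at about 23% in these data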;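 also: signal is peak over basal fluorescence ratio across the kinetic read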
Numbers stand for hits; n = inactive; ! = not active in a repeat. In the library only some 1.8% were active in any assay of this set; here they are far more common.

SMILES | M4 antag | M5 PAM | CHRM5 antagonist | M4 ag | CHRM4 PAM | CHRM5 agonist
C(=N\c1nc2ccccc2n1CCN1CCCCC1)/c1ccc2c(c1)OCO2 | n | 23 | n | n | n | n
Cc1ccccc1C(=O)NNC(=O)CCC(=O)Nc1cccc(Cl)c1C | n | 19 | n | n | n | n
CC1C(=O)N(Cc2cn(CCC3OCCCO3)nn2)CCS(=O)(=O)N1Cc1ccc(-c2ccc(Cl)c(Cl)c2)cc1 (stereo unspecified) | 40 | n | 36 | n | n | n
COC(=O)[C@@]1(Cc2ccc(OC)cc2)[C@H]2c3cc(C(=O)N4CCCC4)n(Cc4ccc(C)c(F)c4F)c3C[C@H]2CN1C(=O)c1ccccc1 | n | n | n | n | n | n
CCc1ccc(N=C2NC(=O)/C(=C/c3cc(OC)c(O)c(OC)c3)S2)cc1 | n | n | n | n | n | 23.8
CN1CCN(NC(=O)Nc2cc(Cl)cc(Cl)c2)CC1 | n | n | 44 | n | n | n
CCc1ccc(N/C(SC)=C(/C#N)C(N)=O)cc1 | n | n | n | n | n | n
Cc1ccc(-n2c(SCC(N)=O)nnc2-c2ccc(S(=O)(=O)N3CCCCC3)cc2)c(C)c1 | 99 | n | n | n | n | n
Cc1cccc(C)c1-n1nnnc1C(c1ccnc2ccccc12)N1CCN(c2ccccc2F)CC1 (stereo unspecified) | n | n | n | n | n | n
CCOC(=O)c1ccc(Oc2c(C)oc3c(CN4CCN(C)CC4)c(O)ccc3c2=O)cc1 | 32.8 | n | n | n | n | n
COc1cccc(OC)c1C(=O)Nc1ccccc1C(=O)N1CCOCC1 | n | n | 33 | n | n | n
COC(=O)/C=C1\OCc2ccc(C)cc21 | n | 18.5 | n | n | n | n
COc1ccc(NS(=O)(=O)c2ccc(N3CCCC3=O)cc2)cn1 | n | n | 28.0 | n | n | n
O=c1nc(SCc2ccccc2Cl)nc(-c2ccc(Cl)cc2)[nH]1 | n | n | n | n | n | n
O=C(CN1CCCC1)Nc1ccc(OC(F)(F)F)cc1 | n | n | n | n | n | n
COc1ccccc1/C=C/CN1CCC(n2nccc2NC(=O)C2CC2)CC1 | n | n | n | n | n | n
CN1C(CC(=O)Nc2ccc(Cl)cc2Cl)c2ccccc2CC1(C)C (stereo unspecified) | 29 | n | n | n | n | n
COc1ccc(C(=O)ON=C(C)c2nccs2)cc1 | n | n | n | n | n | n
N#Cc1ccccc1OCC(=O)OCC(=O)N1CCCC1 | n | n | n | n | n | n
Cc1c(NC(=O)c2ccc(NS(=O)(=O)c3ccccc3)cc2)c(=O)n(-c2ccccc2)n1C | n | n | n | n | n | n
O=C(Cc1ccccc1)NC1CCCCC1 | n | n | n | n | n | n
Cc1cc(C)cc(C(=O)N(Cc2ccco2)c2c(N)n(Cc3ccccc3)c(=O)[nH]c2=O)c1 | n | n | n | n | n | n
O=C(NCCCN1CCOCC1)NC1CCCCC1 | n | n | n | n | n | n
O=c1c2ccccc2nc2n1CCN2Cc1ccc(Cl)cc1 | n | n | 28.8 | n | n | n
O=C(CNc1ccc(Br)cc1)NNC1=NCCC1 | n | n | n | n | n | n
SMILES | M4 antag | M5 PAM | CHRM5 antagonist | M4 ag | CHRM4 PAM | CHRM5 agonist
O=C1C=CC2(C=C1)O[C@H](Cc1ccccc1)[C@@H](Cc1ccccc1)O2 | 62 | n | n | n | n | n
CCCCN1C(=O)/C(=C/C=C2\SCCN2C)SC1=S | n | n | n | n | n | 40.5
Cc1ccc(N(Cc2ccccc2)C(=O)CSC(C)C(=O)Nc2cc(C)on2)cc1 (stereo unspecified) | n | n | n | n | n | n
CCCCCn1nnc2c(=O)oc3ccccc3c21 | n | n | n | n | 28 | n
CC1CN(S(=O)(=O)c2cccc3nsnc23)CC(C)O1 (stereo unspecified) | 27 | n | n | n | n | n
O=C(NCCc1ccc(Cl)cc1)C1CCCO1 (stereo unspecified) | 97 | n | 61 | n | n | n

Bioassay records: PubChem BioAssay, The Scripps Research Institute Molecular Screening Center
